Assay outcomes from PubChem BioAssay.
Lipid droplet = hepatic lipid droplet formation modulation; inhibition, % at 6.5 µM; AML12 mouse hepatocytes, oleate lipid droplets, BODIPY imaging; AID 1656; 240,000 tested, 0.4% active;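 active means lipid droplet intensity inhibited by at least 50%, with more than 500 cells counted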
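Material: mouse AML12 hepatocyte cell line, fixed after treatment; Timing: compound with oleate, overnight; Technique: high-content imaging of BODIPY-stained droplets and DAPI nuclei; Probe or stimulus: oleate, 100 µM final; Dosing: compound at 6.5 µM only.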
NTR1 ag = NTR1 (human) agonism; AID 493036; activation, % at 20 µM; P30989; 330,000 tested, 0.17% active; NTR1-U2OS beta-arrestin-GFP spot imaging, agonist mode;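 active means activation at or above 40% of the spot to cytoplasm intensity ratio, with at least 20 cells analyzed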;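 further: 0% = DMSO without peptide and 100% = 100 nM NTR1 peptide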
Arr AP2 block = inhibitors of human beta-arrestin and AP2 interaction; FITC-arrestin peptide / GST-AP2 beads, flow cytometry; AP2 beta2 appendage carries R879A mutation; 340,000 tested, 0.31% active; AID 504490; inhibition, % at 10 µM;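 active means inhibition above a set limit, near 3 SD of compounds lacking own fluorescence, cut at about 54% in these data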;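 further: plate controls were DMSO wells for no effect and 5 µM unlabelled arrestin peptide for full effect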
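System: GST-AP2 R879A glutathione beads | Also added: FITC-arrestin peptide, 50 nM | Times: 12 min plus 1 h, RT | Signal: Bead flow cytometry, FITC channel | Buffer or medium: PBS with 0.05% Tween 20 and 0.1% BSA | Read-out basis: Percent drop in bead-associated FITC signal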
B2AR ag = activates human beta-2 adrenergic receptor causing internalization. AID 504454. Am2.2-beta2AR cells, FAP receptor internalization, flow cytometry. 340,000 tested, 0.43% active. response, % (concentration not given with the values). P07550;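 active means response above a set limit, near 3 SD of response in nonfluorescent compounds, cut at about 42% in these data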
TAG inh = inhibitors of triacylglycerol accumulation; H9c2 cells, Nile Red lipid (TAG) fluorescence; cells loaded with 200 µM oleic acid; inhibition, % at 12.5 µM; 230,000 tested, 0.66% active; AID 651582;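 active means pattern-corrected inhibition of lipid staining of at least 50% with the nuclear-stain viability signal not falling by more than 50%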;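 further: 0% = DMSO wells and 100% = triacsin C control wells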
GRK2 inh = human GRK2 inhibition via aptamer displacement; P25098; bead flow cytometry, FAM-aptamer displacement from GRK2; inhibition of aptamer binding, % at 10 µM; 330,000 tested, 0.59% active; AID 488847;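 active means inhibition of aptamer binding above 40%, roughly 3 SD of noise, on plates passing a quality check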;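 further: median bead fluorescence of bound FAM aptamer so fluorescent compounds give negative values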
Arr AP2 CP1 = human beta-arrestin and AP2 interaction inhibition, cherry pick | inhibition, % at 10 µM | shares compounds with Arr AP2 block | GST-AP2 beads, FITC arrestin peptide binding, flow cytometry; GST-fused beta2-adaptin appendage, R879A mutant | 1,300 tested, 2% active | AID 504908;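 active means inhibition above a set limit, roughly 3 SD of non-fluorescent compound noise, cut at about 38% in these data; inactive means inhibition at or below that limit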;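 further: loss of bead fluorescence from 50 nM FITC arrestin peptide bound to appendage; 0% = negative control wells and 100% = excess unlabelled arrestin peptide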
Target sequence (P63010 whole entry, looked up, the tested form may be a part, one chain of several): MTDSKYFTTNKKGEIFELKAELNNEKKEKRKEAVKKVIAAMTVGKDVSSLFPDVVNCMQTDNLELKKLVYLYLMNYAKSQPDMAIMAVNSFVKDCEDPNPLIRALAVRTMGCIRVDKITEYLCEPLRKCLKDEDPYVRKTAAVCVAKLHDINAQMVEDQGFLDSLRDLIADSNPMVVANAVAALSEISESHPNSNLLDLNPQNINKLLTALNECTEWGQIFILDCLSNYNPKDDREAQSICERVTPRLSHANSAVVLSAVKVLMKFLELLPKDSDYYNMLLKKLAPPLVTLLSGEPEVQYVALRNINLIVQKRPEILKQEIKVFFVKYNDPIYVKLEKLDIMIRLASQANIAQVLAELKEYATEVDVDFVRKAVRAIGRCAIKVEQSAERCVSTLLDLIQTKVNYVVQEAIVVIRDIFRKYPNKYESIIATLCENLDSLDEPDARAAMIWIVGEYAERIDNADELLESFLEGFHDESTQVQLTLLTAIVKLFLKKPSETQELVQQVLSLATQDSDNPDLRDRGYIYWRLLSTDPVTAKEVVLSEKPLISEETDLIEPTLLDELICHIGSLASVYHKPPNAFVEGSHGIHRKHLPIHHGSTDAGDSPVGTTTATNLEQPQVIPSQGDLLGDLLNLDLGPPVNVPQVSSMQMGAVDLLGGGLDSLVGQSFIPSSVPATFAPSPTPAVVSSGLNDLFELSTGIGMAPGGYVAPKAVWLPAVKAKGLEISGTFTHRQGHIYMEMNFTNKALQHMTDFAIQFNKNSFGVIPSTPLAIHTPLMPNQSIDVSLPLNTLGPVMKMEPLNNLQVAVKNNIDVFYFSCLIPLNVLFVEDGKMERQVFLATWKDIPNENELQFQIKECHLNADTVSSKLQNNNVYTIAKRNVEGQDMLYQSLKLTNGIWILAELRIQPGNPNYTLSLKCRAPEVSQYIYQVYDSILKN
GST-FITC bead = disrupts GST binding to glutathione beads, arrestin-AP2 artifact. shares compounds with Arr AP2 block. GST-fluorescein binding to GSH beads, fluorescence, counter-screen. inhibition, % at 10 µM. 1,300 tested, 2% active. AID 588338;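 active means inhibition above 50%, about 3 SD of the inhibition seen with non-fluorescent compounds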;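 further: fluorescein maleimide labelled GST captured on 4 micron glutathione beads; higher means more loss of bead fluorescence from quenching or blocked binding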
The depositor's hits bear a star; i = inactive; . = no result given. This is a sample that favours compounds with a hit; in the whole collection about 2% have one here.

SMILES | Lipid droplet | NTR1 ag | Arr AP2 block | B2AR ag | TAG inh | GRK2 inh | Arr AP2 CP1 | GST-FITC bead
Cn1nc(C(=O)N2CCCC2)c2ccccc2c1=O | 13 | 3 | 3 | -5 | -15 | 2 | . | .
O=C1c2ccccc2C(O)(c2ccccc2)N1C1CC1 (configuration not stated) | 3 | -1 | 12 | 5 | -10 | 0 | . | .
O=S(=O)(c1ccc(-c2ccon2)s1)N1CCN(c2ccncc2)CC1 | 12 | -1 | . | . | . | 2 | . | .
CCOC(=O)C1=C(COC(=O)Cc2ccc(Br)cc2)NC(=O)NC1C (configuration not stated) | 28 | 1 | 3 | 0 | . | 0 | 12 | -5
NNc1nc(-c2ccccc2Cl)c2cc(Br)ccc2n1 | -5 | 2 | 24 | 4 | . | . | . | .
CC1CCC(NC(=S)NCCN(C)C)CC1 (configuration not stated) | -19 | 0 | 18 | 0 | 0 | 0 | . | .
O=C(c1ccc(CNS(=O)(=O)c2ccccc2)cc1)N1CCN(c2ccccn2)CC1 | 4 | 2 | 1 | 7 | 20 | 5 | . | .
Cc1nn2c(N3CCOCC3)cc(C(C)C)nc2c1-c1ccccc1 | 22 | 9 | 9 | 0 | . | 0 | . | .
CN(CCOc1ccc(Cl)cc1)C(=O)c1cc(S(=O)(=O)N2CCOCC2)ccc1N1CCCC1 | . | 4 | -1 | 4 | -12 | 0 | 20 | -8
CN1CCN(c2ccccc2/C=C2/C(=O)Nc3ccccc32)CC1 | 11 | 1 | 8 | 8 | . | 0 | . | .
COC1c2ccccc2C(=O)N1Cc1ccc(F)cc1 (configuration not stated) | 4 | 0 | 61* | -1 | . | 3 | 8 | -10
Cn1ccc(C(=O)OCC(=O)c2ccccc2)n1 | . | 0 | 18 | -15 | 13 | 0 | . | .
COc1cc(Cl)c(C)cc1NC(=S)NN | -6 | 4 | -26 | 1 | 23 | 0 | . | .
CN(Cc1ccc(F)cc1)C(=O)c1cc(S(=O)(=O)N2CCCCC2)ccc1N1CCOCC1 | . | -1 | -2 | -1 | -6 | . | . | .
CCCNC(=O)[C@@H]1CCCN1C(=O)C1CCN(S(=O)(=O)c2ccc(C)cc2)CC1 | 5 | -1 | 54* | 2 | . | 0 | 5 | -2
COc1ccc(Cl)cc1NC(=O)COC(=O)C1CC(=O)N(Cc2ccccc2)C1 (configuration not stated) | . | 0 | 58* | -4 | -8 | 4 | 5 | 1
Cc1nc2ccc(NC(=O)c3ccc4ccccc4n3)cc2s1 | 0 | 4 | 65* | 0 | 18 | 0 | -7 | -2
S=C(NCCc1ccccn1)Nc1cc(Cl)cc(Cl)c1 | 1 | 0 | -23 | 5 | -16 | 0 | . | .
COc1ccc(Cn2ccnc2SCC(=O)Nc2nnc(C)s2)cc1 | 7 | -1 | -2 | -9 | 6 | 1 | . | .
CCCNC(=O)C1(C)CCCN(C(=O)Cc2cccc(OC)c2)C1 (configuration not stated) | . | . | . | . | -3 | . | . | .
CCOC(=O)c1[nH]c2ccc(Cl)cc2c1-c1ccccc1 | . | 0 | 13 | 4 | -8 | 1 | . | .
COc1ccccc1CC1(C)C(=O)Nc2ccc(S(=O)(=O)NC3CCCCC3)cc21 (configuration not stated) | . | . | . | . | 7 | . | . | .
O=C(/C=C/c1ccccc1[N+](=O)[O-])NCCCN1CCCC1=O | 2 | 0 | 57* | -4 | -1 | 0 | 0 | -7
Cc1ccc(N/N=C(\C#N)C(N)=S)c(C)c1 | 3 | . | 57* | 12 | 1 | 0 | -1 | -1
N#Cc1cc(C(=O)c2ccccc2OCC(=O)Nc2ccccc2)cn(C2CCCCC2)c1=O | 6 | -1 | 108* | 9 | -6 | 0 | 72* | 191*
